Experiments:
[1] = target: Neuronal acetylcholine receptor; alpha4/beta2 (Rattus norvegicus) (UniProt P09483+P12390); experiment: Displacement of [3H]nicotine from alpha4beta2 nAChR in rat brain membrane at 100 nM; assay type: cell membranes
Summary of the method: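 Whole rat brain membranes, [3H]nicotine binding at 3 nM radioligand; nonspecific binding defined with 10 μM […]. Analogue tested at a 100 nM probe concentration. Inhibition expressed as percent of radioligand binding without analogue. At least three independent experiments, each in duplicate.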

[2] = target: Neuronal acetylcholine receptor subunit alpha-7 (Rattus norvegicus) (UniProt Q05941); experiment: Displacement of [3H]methyllycaconitine from alpha7 nAChR in rat brain membrane at 100 nM; assay type: cell membranes
Sequence of Neuronal acetylcholine receptor subunit alpha-7 (Rattus norvegicus) (Q05941 whole entry): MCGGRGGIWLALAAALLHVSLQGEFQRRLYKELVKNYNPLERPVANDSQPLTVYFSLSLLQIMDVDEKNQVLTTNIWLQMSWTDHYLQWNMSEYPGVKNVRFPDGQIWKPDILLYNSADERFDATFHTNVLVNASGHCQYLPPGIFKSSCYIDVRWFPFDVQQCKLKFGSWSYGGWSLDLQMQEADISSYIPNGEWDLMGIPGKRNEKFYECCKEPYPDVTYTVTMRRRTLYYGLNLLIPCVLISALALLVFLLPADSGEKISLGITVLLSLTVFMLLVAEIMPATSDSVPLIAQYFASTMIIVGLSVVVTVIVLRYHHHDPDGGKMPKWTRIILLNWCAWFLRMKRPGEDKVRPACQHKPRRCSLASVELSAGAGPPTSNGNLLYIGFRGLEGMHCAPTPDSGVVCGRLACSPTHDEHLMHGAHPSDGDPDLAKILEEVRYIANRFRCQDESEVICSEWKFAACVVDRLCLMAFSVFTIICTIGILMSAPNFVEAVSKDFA
Summary of the method: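 Whole rat brain membranes, [3H]MLA binding at 2.5 nM radioligand; nonspecific binding defined with 10 μM nicotine. Analogue tested at a 100 nM probe concentration. Inhibition expressed as percent of radioligand binding without analogue. At least three independent experiments, each in duplicate.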

Rattus norvegicus = species on record: Rattus norvegicus; experiment: Inhibition of nAChR-mediated nicotine-evoked [3H]DA release in superfused rat striatal slices at 100 nM
Summary of the method: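 Rat striatal slices, preloaded with [3H]DA, superfused 36 min with or without 100 nM analogue, then 36 min more with 10 μM S(-)-nicotine added. Inhibition expressed as percent of the nicotine-evoked [3H]DA overflow without analogue. At least three independent experiments, each in duplicate.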

[3] = Inhibition of nAChR-mediated nicotine-evoked [3H]DA release in superfused rat striatal slices
Summary of the method: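 Superfused rat striatal slices, [3H]DA overflow evoked by 10 μM S(-)-nicotine after 36 min analogue pre-exposure, superfusion continued 36 min. Full concentration range 1 nM to 10 μM. IC50 from iterative nonlinear least-squares curve fitting; 4–5 independent experiments, each in duplicate.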

[4] = target: Neuronal acetylcholine receptor subunit alpha-7 (Rattus norvegicus, UniProt Q05941); experiment: Displacement of [3H]methyllycaconitine from alpha7 nAChR in rat brain membrane; assay type: cell membranes
Sequence of Neuronal acetylcholine receptor subunit alpha-7 (Q05941 whole entry): as above

Cc1cc[n+](CCCC#Cc2cc(C#CCCC[n+]3ccc(C)c(C)c3)c(C#CCCC[n+]3ccc(C)c(C)c3)cc2C#CCCC[n+]2ccc(C)c(C)c2)cc1C showed an Activity [1] of 9.8%, an Activity [2] of 0.6% and an inhibition (Rattus norvegicus) of 17%.

Cc1ccc[n+](CCCC#Cc2cc(C#CCCC[n+]3cccc(C)c3)c(C#CCCC[n+]3cccc(C)c3)cc2C#CCCC[n+]2cccc(C)c2)c1 gave an Activity [1] of 11%, an Activity [2] of 18% and an inhibition (Rattus norvegicus) of 16%.

Work on C(#Cc1cc(C#CCCC[n+]2cccc(-c3ccccc3)c2)c(C#CCCC[n+]2cccc(-c3ccccc3)c2)cc1C#CCCC[n+]1cccc(-c2ccccc2)c1)CCC[n+]1cccc(-c2ccccc2)c1 yielded an Activity [1] of 0.3%, an Activity [2] of 53% and an inhibition (Rattus norvegicus) of 37%.

In the case of C(#Cc1cc(C#CCCC[n+]2ccc3c(c2)CCCC3)c(C#CCCC[n+]2ccc3c(c2)CCCC3)cc1C#CCCC[n+]1ccc2c(c1)CCCC2)CCC[n+]1ccc2c(c1)CCCC2, the Activity [1] is reported as 9.7%, the Activity [2] is reported as 17% and the inhibition (Rattus norvegicus) is reported as 24%.

For OCCCc1ccc[n+](CCCC#Cc2cc(C#CCCC[n+]3cccc(CCCO)c3)c(C#CCCC[n+]3cccc(CCCO)c3)cc2C#CCCC[n+]2cccc(CCCO)c2)c1, the Activity [1] was 0%, the Activity [2] was 5.7% and the inhibition (Rattus norvegicus) was 41%.

Compound C(#Cc1cc(C#CCCC[n+]2ccc3ccccc3c2)c(C#CCCC[n+]2ccc3ccccc3c2)cc1C#CCCC[n+]1ccc2ccccc2c1)CCC[n+]1ccc2ccccc2c1 has an Activity [1] of 0%, an Activity [2] of 4.9% and an inhibition (Rattus norvegicus) of 39%.

CN1CCC[C@H]1c1ccc[n+](CCCCCc2cc(CCCCC[n+]3cccc([C@@H]4CCCN4C)c3)c(CCCCC[n+]3cccc([C@@H]4CCCN4C)c3)cc2CCCCC[n+]2cccc([C@@H]3CCCN3C)c2)c1 gave an Activity [1] of 7.4%, an Activity [2] of 26% and an inhibition (Rattus norvegicus) of 43%.

Work on OCCCc1ccc[n+](CCCCCc2cc(CCCCC[n+]3cccc(CCCO)c3)c(CCCCC[n+]3cccc(CCCO)c3)cc2CCCCC[n+]2cccc(CCCO)c2)c1 yielded an Activity [1] of 9.6%, an Activity [2] of 20% and an inhibition (Rattus norvegicus) of 64%. It also gave an IC50 [3] of 3.38 nM.

Compound Cc1ccc[n+](CCCCCc2cc(CCCCC[n+]3cccc(C)c3)c(CCCCC[n+]3cccc(C)c3)cc2CCCCC[n+]2cccc(C)c2)c1 has an Activity [1] of 12%, an Activity [2] of 12% and an inhibition (Rattus norvegicus) of 8%.

Cc1cc[n+](CCCCCc2cc(CCCCC[n+]3ccc(C)c(C)c3)c(CCCCC[n+]3ccc(C)c(C)c3)cc2CCCCC[n+]2ccc(C)c(C)c2)cc1C gave an Activity [1] of 0.5%, an Activity [2] of 18% and an inhibition (Rattus norvegicus) of 36%.

With Cc1ccc[n+](CCCCCCCCCCCC[n+]2cccc(C)c2)c1 the Ki [4] was over 100000 nM and the IC50 [3] was 2 nM.

Compound Cc1cc[n+](CCCC#Cc2cc(C#CCCC[n+]3ccc(C)cc3)c(C#CCCC[n+]3ccc(C)cc3)cc2C#CCCC[n+]2ccc(C)cc2)cc1 has an Activity [1] of 24%, an Activity [2] of 3% and an inhibition (Rattus norvegicus) of 35%.

With c1c(CCCCC[n+]2ccc3c(c2)CCCC3)c(CCCCC[n+]2ccc3c(c2)CCCC3)cc(CCCCC[n+]2ccc3c(c2)CCCC3)c1CCCCC[n+]1ccc2c(c1)CCCC2 the Activity [1] was 0.9%, the Activity [2] was 27% and the inhibition (Rattus norvegicus) was 27%.

For c1ccc(-c2ccc[n+](CCCCCc3cc(CCCCC[n+]4cccc(-c5ccccc5)c4)c(CCCCC[n+]4cccc(-c5ccccc5)c4)cc3CCCCC[n+]3cccc(-c4ccccc4)c3)c2)cc1, the Activity [1] was 6.6%, the Activity [2] was 33% and the inhibition (Rattus norvegicus) was 19%.

For Cc1ccc[n+](CCCC#Cc2cc(C#CCCC[n+]3cccc(C)c3)cc(C#CCCC[n+]3cccc(C)c3)c2)c1, the Activity [1] was 10%, the Activity [2] was 0% and the inhibition (Rattus norvegicus) was 40%. For the same compound, the IC50 [3] was 0.2 nM.

Work on c1ccc2c[n+](CCCCCc3cc(CCCCC[n+]4ccc5ccccc5c4)c(CCCCC[n+]4ccc5ccccc5c4)cc3CCCCC[n+]3ccc4ccccc4c3)ccc2c1 yielded an Activity [1] of 6.5%, an Activity [2] of 24% and an inhibition (Rattus norvegicus) of 63%. It also gave an IC50 [3] of 56 nM.

CN1CCC[C@H]1c1ccc[n+](CCCC#Cc2cc(C#CCCC[n+]3cccc([C@@H]4CCCN4C)c3)c(C#CCCC[n+]3cccc([C@@H]4CCCN4C)c3)cc2C#CCCC[n+]2cccc([C@@H]3CCCN3C)c2)c1 gave an Activity [1] of 38%, an Activity [2] of 15% and an inhibition (Rattus norvegicus) of 31%.

For Cc1cc(C)c[n+](CCCCCc2cc(CCCCC[n+]3cc(C)cc(C)c3)c(CCCCC[n+]3cc(C)cc(C)c3)cc2CCCCC[n+]2cc(C)cc(C)c2)c1, the Activity [1] was 3.7%, the Activity [2] was 15% and the inhibition (Rattus norvegicus) was 45%.

Work on Cc1cc[n+](CCCCCc2cc(CCCCC[n+]3ccc(C)cc3)c(CCCCC[n+]3ccc(C)cc3)cc2CCCCC[n+]2ccc(C)cc2)cc1 yielded an Activity [1] of 12%, an Activity [2] of 8% and an inhibition (Rattus norvegicus) of 46%.

In the case of C(#Cc1cc(C#CCCC[n+]2cccc(Cc3ccccc3)c2)c(C#CCCC[n+]2cccc(Cc3ccccc3)c2)cc1C#CCCC[n+]1cccc(Cc2ccccc2)c1)CCC[n+]1cccc(Cc2ccccc2)c1, the Activity [1] is reported as 2.9%, the Activity [2] is reported as 53% and the inhibition (Rattus norvegicus) is reported as 17%.

Cc1cc(C)c[n+](CCCC#Cc2cc(C#CCCC[n+]3cc(C)cc(C)c3)c(C#CCCC[n+]3cc(C)cc(C)c3)cc2C#CCCC[n+]2cc(C)cc(C)c2)c1 showed an Activity [1] of 0%, an Activity [2] of 3.9% and an inhibition (Rattus norvegicus) of 12%.

Compound c1ccc(Cc2ccc[n+](CCCCCc3cc(CCCCC[n+]4cccc(Cc5ccccc5)c4)c(CCCCC[n+]4cccc(Cc5ccccc5)c4)cc3CCCCC[n+]3cccc(Cc4ccccc4)c3)c2)cc1 has an Activity [1] of 13%, an Activity [2] of 16% and an inhibition (Rattus norvegicus) of 54%. The IC50 [3] was 28 nM.

— ChEMBL document CHEMBL1143440, “Tetrakis-azaaromatic quaternary ammonium salts: novel subtype-selective antagonists at neuronal nicotinic receptors that mediate nicotine-evoked dopamine release” (Bioorg Med Chem Lett, 2008)
